# Screening results as filed in PubChem.
# Shown are actives, neighbours in structure and some others; about 2.1% of the full set was active somewhere.
# L929 necroptosis = inhibitors of zVAD-triggered necroptosis, primary screen, L929 cells | L929 zVAD necroptosis rescue, ATP luminescence, 24 h; with zVAD 60 µM | viability rescue, % at 10 µM | 220,000 tested, 0.38% active;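 active = activation, scaled between plate controls, above about 75%, limit read from the data; inactive = activation under that limit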
# TNF necrop inh = inhibitors of TNF-alpha triggered necroptosis, primary screen, cell-based, Jurkat FADD-/-, single concentration. Jurkat FADD-/- TNF necroptosis rescue, ATP luminescence, 24 h; 0 = TNF only, 100 = no-TNF cells. activation (protection from cell death), % at 10 µM. 220,000 tested, 0.068% active. AID 463075, 2010;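 active = activation, meaning protection from cell death, of at least 50% relative to plate controls; inactive = activation below 50%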;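 note: necroptosis triggered by 40 ng/mL TNF-alpha added together with compound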
# Hck-Nef inh = inhibitors of Nef-activated human Hck kinase, primary screen, biochemical, Z-Lyte FRET, 384-well, Hck-YEEI. AID 463187, 2010. Recombinant Hck-YEEI plus Nef, Z-Lyte FRET kinase assay. inhibition, % at 20 µM. 220,000 tested, 0.68% active. Tyrosine-protein kinase HCK (Homo sapiens), P08631;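 active = Hck-Nef kinase inhibition above about 50%, limit read from the data; inactive = inhibition below that limit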
# Runt-SMMHC FRET = inhibitors of RUNX1 Runt–CBFb-SMMHC binding, primary screen, biochemical, FRET, Cerulean-Runt, Venus-CBFb-SMMHC, uHTS | 220,000 tested, 0.74% active | inhibition, % at 20 µM | Cerulean-Runt/Venus-CBFb-SMMHC FRET ratio 530/480, 1 h;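 active = mean inhibition across duplicate retests at 20 µM reaching about 50%, limit read from the data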;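 note: inhibitors lower the FRET ratio by blocking Runt binding to CBFb-SMMHC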
# Target sequence (Q01196 whole entry, looked up): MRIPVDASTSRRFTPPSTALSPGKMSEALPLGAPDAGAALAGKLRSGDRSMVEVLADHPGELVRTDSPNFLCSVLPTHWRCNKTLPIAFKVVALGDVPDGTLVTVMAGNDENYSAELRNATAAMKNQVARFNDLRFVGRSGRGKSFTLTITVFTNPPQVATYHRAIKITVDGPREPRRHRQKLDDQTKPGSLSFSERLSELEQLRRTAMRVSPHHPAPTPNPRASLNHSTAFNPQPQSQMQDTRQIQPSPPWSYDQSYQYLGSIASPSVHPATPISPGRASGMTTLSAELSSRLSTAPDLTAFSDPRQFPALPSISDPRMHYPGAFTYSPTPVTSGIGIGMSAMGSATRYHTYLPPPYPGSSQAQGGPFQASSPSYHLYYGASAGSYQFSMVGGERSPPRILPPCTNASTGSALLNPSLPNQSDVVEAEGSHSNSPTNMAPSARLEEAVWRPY
# Target sequence (Q13951 whole entry, looked up): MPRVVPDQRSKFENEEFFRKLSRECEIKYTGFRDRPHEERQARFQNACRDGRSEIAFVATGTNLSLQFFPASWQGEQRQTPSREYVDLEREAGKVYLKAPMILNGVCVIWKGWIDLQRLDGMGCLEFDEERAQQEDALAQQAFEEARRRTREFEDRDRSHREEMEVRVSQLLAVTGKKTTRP
# RanGTP-Imp inh = inhibitors of RanGTP-importin-beta interaction, primary screen, biochemical, FRET, CFP-Ran, YFP-importin-beta, homogeneous. AID 2216, 2009. 300,000 tested, 1.1% active. cell-free CFP-Ran/YFP-importin-beta FRET ratio. inhibition, % (concentration not given with the values). Ran GTPase (GTP-bound) - importin-beta complex;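 active = more than half of the replicate wells show a fall in the fluorescence ratio signal beyond about 16%, limit read from the data, passing the limit was not always enough; inconclusive = exactly half of the replicate wells pass the set limit; inactive = fewer than half of replicates pass the limit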
# Runt-CBFb FRET = inhibitors of RUNX1 Runt–CBFb binding, primary screen, biochemical, FRET, Cerulean-Runt, Venus-CBFb, uHTS; Runt-related transcription factor 1 (Homo sapiens) + Core-binding factor subunit beta …; Cerulean-Runt/Venus-CBFb FRET ratio 530/480, 1 h; inhibition, % at 20 µM; 220,000 tested, 0.46% active;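 active = inhibition over about 50% at 20 µM in the single-dose screen, limit read from the data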
#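 test system = Cerulean-tagged RUNX1 Runt domain (FRET donor) fusion protein | reagent = Venus-CBFb binding partner, 100 nM | incubation = protein complex preformed 1 h, compound exposure 1 h, room temperature, dark | detection = FRET fluorescence | read-out basis = loss of energy transfer signal | controls = 5 µM unlabeled CBFb as full-inhibition high control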
# Numbers stand for hits; n = inactive; u = inconclusive; x = no result given.
SMILES,L929 necroptosis,TNF necrop inh,Hck-Nef inh,Runt-SMMHC FRET,RanGTP-Imp inh,Runt-CBFb FRET
COCCCNC(=O)c1c(NC(=O)c2ccccc2)n(Cc2ccccc2)c2nc3ccccc3nc12,n,n,n,x,u,x
CCC(=O)OC1(Cc2ccc(CC)cc2)CC(C)N(C)CC1C (configuration not stated),n,n,n,n,n,n
O=c1[nH]c(Cl)ccc1CN1CCOCC1,x,x,x,x,n,x
COc1ccc(-n2c(O)c(/C(C)=N/Nc3ccccc3)c(=O)[nH]c2=O)cc1,n,n,n,n,n,n
CCOCCCn1c(N)c(C(=O)Nc2sc3c(c2C(=O)OC)CCCC3)c2nc3ccccc3nc21,n,n,n,137,n,n
CC(Cc1ccc(O)cc1)NCC(O)c1cc(O)cc(O)c1 (configuration not stated),n,n,n,n,17,n
CN1Cc2c(c(C#N)c(N)n(C)c2=S)CC1(C)C,n,n,n,n,n,n
COc1ccc(-n2c(O)c(/C=C/C=Nc3ccccc3)c(=O)[nH]c2=O)cc1,n,n,n,51,20,n
CCCOC(=O)c1c(N)n(Cc2cccs2)c2nc3ccccc3nc12,n,n,n,108,u,n
Cc1cnc(NC(=O)CN2CCCCC2)s1,x,x,x,x,n,x
CCOC(=O)c1c(NC(=O)C(c2ccccc2)c2ccccc2)sc2c1C1CCN2CC1,n,n,n,n,n,n
CCCCn1c(N)c(C(=O)NCc2cccs2)c2nc3ccccc3nc21,n,n,n,76,68,x
O=c1[nH]c(=O)n(C2CCCCC2)c(O)c1/C=C/C=Nc1ccccc1,n,n,n,81,61,n
Cc1ccc(-n2c(O)c(/C=C/C=Nc3ccccc3)c(=O)[nH]c2=O)cc1,n,n,n,66,68,n
C=CCn1c(O)c(/C=C/C=Nc2ccccc2)c(=O)[nH]c1=O,n,n,n,77,29,n
CCOC(=O)c1c(NC(NC(=O)CF)C(Cl)(Cl)Cl)sc2c1CCCC2 (configuration not stated),n,n,n,n,n,n
Cc1ccc(/C=C2\C(=O)NC(=S)N(c3ccccc3F)C2=O)s1,n,n,n,n,x,n
O=c1[nH]c(=O)n(-c2ccccc2)c(O)c1/C=C/C=Nc1ccccc1,n,n,n,60,58,n
CCNCC(O)c1cccc(O)c1 (configuration not stated),x,x,x,x,n,x
CCCCn1c(=O)c(C(=O)NCc2ccccc2OC)c(O)c2ccccc21,x,x,x,x,n,x
COc1cccc(N2C(=O)NC(=O)/C(=C/c3ccc4c(c3)Cc3ccccc3-4)C2=O)c1,n,n,115,n,n,x
CCOC(=O)c1c(NC(=O)c2c(N)n(CCCOC)c3nc4ccccc4nc23)sc2c1CCCC2,n,n,n,101,n,69
CC(C)(C)c1cc([N+](=O)[O-])cc(C(C)(C)C)c1O,n,n,n,n,n,n
Cc1ccc(/C=C2\C(=O)NC(=S)N(c3ccc(F)cc3)C2=O)s1,n,n,99,n,n,x
Nc1ccc(C2(c3ccc(N)cc3)CCCCC2)cc1,n,n,n,n,n,n
Cc1ccc(N/N=C/c2c(O)n(-c3ccccc3)c(=O)[nH]c2=O)cc1,n,n,n,n,n,n
CCCCCn1c(N)c(C(=O)NCc2cccs2)c2nc3ccccc3nc21,n,n,n,n,56,n
Nc1c(C(=O)NCCCc2ccccc2)c2nc3ccccc3nc2n1Cc1cccs1,n,n,n,n,66,n
O=c1[nH]c(=O)n(C2CCCCC2)c(O)c1C=Nc1ccc(N2CCOCC2)cc1,n,n,n,n,n,n
COc1ccc(OC)c(-n2c(O)c(C=NCCN3CCNCC3)c(=O)[nH]c2=S)c1,x,x,x,x,n,x
